Experiments:
[1] = target: T1, Scm-like with four MBT domains protein 1 (Homo sapiens, UniProt Q9UHJ3); assay: Binding affinity to human SFMBT by chemiluminescent assay
T1 sequence (Q9UHJ3 whole entry): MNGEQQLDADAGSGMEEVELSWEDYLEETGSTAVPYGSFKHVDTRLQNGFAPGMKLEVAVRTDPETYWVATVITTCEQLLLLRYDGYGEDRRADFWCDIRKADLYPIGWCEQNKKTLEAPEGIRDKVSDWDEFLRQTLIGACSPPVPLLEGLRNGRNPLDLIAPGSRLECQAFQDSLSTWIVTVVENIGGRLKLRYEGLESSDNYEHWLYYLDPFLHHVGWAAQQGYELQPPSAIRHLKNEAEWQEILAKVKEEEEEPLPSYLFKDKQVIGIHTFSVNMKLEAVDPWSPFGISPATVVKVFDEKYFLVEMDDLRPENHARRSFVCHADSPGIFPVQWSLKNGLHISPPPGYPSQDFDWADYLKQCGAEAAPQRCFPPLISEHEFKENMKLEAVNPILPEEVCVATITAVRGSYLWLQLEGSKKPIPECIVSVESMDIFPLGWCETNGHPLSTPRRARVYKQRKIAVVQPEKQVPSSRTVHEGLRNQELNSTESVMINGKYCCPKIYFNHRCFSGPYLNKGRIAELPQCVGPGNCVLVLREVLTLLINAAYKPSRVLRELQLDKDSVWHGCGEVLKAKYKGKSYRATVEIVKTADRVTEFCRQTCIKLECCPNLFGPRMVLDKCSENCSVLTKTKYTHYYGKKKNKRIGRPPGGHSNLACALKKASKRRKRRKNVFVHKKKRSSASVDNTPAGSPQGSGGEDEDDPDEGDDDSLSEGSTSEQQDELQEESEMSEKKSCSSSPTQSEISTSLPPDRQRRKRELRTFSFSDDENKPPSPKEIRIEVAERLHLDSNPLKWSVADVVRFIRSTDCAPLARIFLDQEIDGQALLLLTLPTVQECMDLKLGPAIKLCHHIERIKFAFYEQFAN
Summary of the method: (§1)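 AlphaScreen bead-based chemiluminescent proximity assay measuring antagonism of methylated histone peptide binding to the MBT/methyl-lysine reader domain. The peptide is H3K9Me1, the same one used as FAM-labelled probe (H3 residues 1-15, monomethyl K9) in the FP assay. A separate counterscreen was run for compound interference with the assay signal.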

[2] = target: MBT domain-containing protein 1 (Homo sapiens, UniProt Q05BQ5); assay: Binding affinity to MBTD1 by chemiluminescent assay; summary of the method: as §1
[3] = target: T2, Lethal(3)malignant brain tumor-like protein 4 (Homo sapiens, UniProt Q8NA19); assay: Binding affinity to L3MBTL4 by chemiluminescent assay; summary of the method: as §1
T2 sequence (Q8NA19 whole entry): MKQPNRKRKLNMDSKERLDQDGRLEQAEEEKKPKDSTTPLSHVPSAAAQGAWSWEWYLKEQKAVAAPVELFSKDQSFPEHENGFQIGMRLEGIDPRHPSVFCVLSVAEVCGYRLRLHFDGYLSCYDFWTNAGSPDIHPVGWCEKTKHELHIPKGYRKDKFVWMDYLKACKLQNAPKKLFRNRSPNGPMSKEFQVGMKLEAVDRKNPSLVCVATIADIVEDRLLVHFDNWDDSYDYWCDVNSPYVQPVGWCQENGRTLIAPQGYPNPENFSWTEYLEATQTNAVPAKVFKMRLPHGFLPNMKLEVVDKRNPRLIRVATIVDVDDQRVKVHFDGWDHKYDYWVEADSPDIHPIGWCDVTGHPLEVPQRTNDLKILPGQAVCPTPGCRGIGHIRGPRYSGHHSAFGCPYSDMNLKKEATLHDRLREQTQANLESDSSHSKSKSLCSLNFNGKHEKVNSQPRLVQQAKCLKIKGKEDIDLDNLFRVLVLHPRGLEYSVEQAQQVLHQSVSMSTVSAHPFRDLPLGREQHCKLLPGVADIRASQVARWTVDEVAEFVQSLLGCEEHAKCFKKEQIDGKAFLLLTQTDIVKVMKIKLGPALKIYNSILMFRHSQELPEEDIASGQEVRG

[4] = target: T3, Lethal(3)malignant brain tumor-like protein 3 (Homo sapiens, UniProt Q96JM7); assay: Binding affinity to L3MBTL3 by chemiluminescent assay; summary of the method: as §1
T3 sequence (Q96JM7 whole entry): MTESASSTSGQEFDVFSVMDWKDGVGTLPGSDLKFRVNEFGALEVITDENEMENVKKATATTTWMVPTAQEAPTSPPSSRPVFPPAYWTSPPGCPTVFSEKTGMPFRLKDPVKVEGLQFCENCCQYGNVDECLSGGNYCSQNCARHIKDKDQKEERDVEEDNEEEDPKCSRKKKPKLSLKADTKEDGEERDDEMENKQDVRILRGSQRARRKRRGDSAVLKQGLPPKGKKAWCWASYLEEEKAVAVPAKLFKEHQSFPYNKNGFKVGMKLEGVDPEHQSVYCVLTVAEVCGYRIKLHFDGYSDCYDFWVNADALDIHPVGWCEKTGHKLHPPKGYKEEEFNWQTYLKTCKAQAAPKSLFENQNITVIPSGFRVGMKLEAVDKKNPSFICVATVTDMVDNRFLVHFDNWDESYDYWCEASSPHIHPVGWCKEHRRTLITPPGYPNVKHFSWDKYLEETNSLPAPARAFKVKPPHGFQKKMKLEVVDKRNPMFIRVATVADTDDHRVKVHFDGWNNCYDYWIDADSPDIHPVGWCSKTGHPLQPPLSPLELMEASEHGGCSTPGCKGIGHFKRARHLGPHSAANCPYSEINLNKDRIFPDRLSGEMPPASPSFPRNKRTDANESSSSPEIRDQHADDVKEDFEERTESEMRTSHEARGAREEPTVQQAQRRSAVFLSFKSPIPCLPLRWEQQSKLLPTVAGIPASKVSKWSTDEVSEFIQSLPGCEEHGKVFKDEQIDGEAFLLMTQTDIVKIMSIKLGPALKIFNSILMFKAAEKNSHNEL

[5] = target: PHD finger protein 13 (Homo sapiens, UniProt Q86YI8); assay: Binding affinity to PHF13 by chemiluminescent assay; summary of the method: as §1
[6] = target: T4, Chromobox protein homolog 7 (Homo sapiens, UniProt O95931); assay: Binding affinity to CBX7 by chemiluminescent assay; summary of the method: as §1
T4 sequence (O95931 whole entry): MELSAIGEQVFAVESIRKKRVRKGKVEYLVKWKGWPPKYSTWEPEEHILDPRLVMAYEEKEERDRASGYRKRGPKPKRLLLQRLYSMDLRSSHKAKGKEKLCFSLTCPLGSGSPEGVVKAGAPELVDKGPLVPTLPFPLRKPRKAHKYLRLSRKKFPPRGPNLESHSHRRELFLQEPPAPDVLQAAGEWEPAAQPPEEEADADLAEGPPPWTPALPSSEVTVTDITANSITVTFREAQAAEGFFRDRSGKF

Chain of PHD finger protein 13 (Q86YI8 whole entry): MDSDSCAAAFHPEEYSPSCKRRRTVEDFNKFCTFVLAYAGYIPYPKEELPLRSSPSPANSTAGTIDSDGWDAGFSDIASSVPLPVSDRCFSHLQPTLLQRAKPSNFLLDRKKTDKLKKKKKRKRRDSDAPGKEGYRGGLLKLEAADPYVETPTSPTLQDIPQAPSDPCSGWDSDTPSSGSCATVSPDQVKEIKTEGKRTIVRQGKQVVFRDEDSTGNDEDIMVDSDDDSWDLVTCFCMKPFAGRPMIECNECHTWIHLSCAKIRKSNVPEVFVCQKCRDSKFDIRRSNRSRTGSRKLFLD
Chain of MBT domain-containing protein 1 (Q05BQ5 whole entry, the tested form may be a part): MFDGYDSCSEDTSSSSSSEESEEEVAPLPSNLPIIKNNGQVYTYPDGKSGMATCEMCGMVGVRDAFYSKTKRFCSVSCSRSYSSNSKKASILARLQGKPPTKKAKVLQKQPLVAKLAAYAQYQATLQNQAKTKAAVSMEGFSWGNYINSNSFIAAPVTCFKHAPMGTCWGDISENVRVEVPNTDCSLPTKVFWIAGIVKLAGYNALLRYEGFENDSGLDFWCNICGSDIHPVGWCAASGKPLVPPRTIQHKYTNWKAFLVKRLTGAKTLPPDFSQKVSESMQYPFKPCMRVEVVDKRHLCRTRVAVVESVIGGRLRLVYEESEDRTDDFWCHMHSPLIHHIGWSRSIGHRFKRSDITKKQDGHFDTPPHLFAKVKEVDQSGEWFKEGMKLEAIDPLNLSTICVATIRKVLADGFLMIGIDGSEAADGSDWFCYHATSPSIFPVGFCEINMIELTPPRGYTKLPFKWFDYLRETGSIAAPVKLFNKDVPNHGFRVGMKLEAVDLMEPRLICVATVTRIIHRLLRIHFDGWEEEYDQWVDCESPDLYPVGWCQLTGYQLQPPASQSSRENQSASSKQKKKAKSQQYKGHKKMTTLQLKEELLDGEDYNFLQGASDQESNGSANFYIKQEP

| IC50 [1] | IC50 [2] | IC50 [5] | IC50 [6] | IC50 ([5]; read-out: IC50) [µM] | SMILES | IC50 ([3]; read-out: IC50) [µM] | IC50 [4] [µM] | IC50 [3] |
| --- | --- | --- | --- | --- | --- | --- | --- | --- |
| Not Active | Not Active | Not Active | Not Active | – | O=C(c1cncc(Br)c1)N1CCC(N2CCCC2)CC1 | 69 | 35 | – |
| Not Active | Not Active | – | Not Active | 48 | O=C(NCCCCCN1CCCC1)c1cncc(Br)c1 | – | 28 | Not Active |

Source: ChEMBL document CHEMBL1765036, “Small-molecule ligands of methyl-lysine binding proteins” (J Med Chem, 2011)
